ChEMBL document CHEMBL2163262 (J Med Chem, 2012)
Where “and” joins values, the source holds several entries; their conditions need not be identical. Equal entries are not always repeated.

How the values were obtained:
[1] = system: Neuropeptide FF receptor 1 (Homo sapiens), Q9GZQ6 [E205A]; assay: Agonist activity at human NPFF1 receptor E5.27A mutant assessed as [3H]inositol phosphate accumulation at 10 uM after 2 hrs by liquid scintillation counting relative to NPVF; assay type: functional
Method in brief: (§1)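 IP accumulation in COS-7 cells transiently cotransfected with human NPFFR (Ala point mutant or wt) plus chimeric G protein. Cells seeded at 60,000/well and grown to subconfluency. Compounds were dissolved in DMSO and diluted in DMEM with 10 mM LiCl (1% v/v DMSO final). Stimulation lasted 2 h.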

[2] = system: Neuropeptide FF receptor 2 (Homo sapiens), Q9Y5X5 [Y417A]; assay: Partial agonist activity at human NPFF2 receptor F/Y7.35A mutant assessed as [3H]inositol phosphate accumulation at 10 uM after 2 hrs by liquid scintillation counting relative to NPFF; assay type: functional
Sequence of Neuropeptide FF receptor 2 (Homo sapiens), Q9Y5X5 [Y417A] (Q9Y5X5 whole entry Y417A): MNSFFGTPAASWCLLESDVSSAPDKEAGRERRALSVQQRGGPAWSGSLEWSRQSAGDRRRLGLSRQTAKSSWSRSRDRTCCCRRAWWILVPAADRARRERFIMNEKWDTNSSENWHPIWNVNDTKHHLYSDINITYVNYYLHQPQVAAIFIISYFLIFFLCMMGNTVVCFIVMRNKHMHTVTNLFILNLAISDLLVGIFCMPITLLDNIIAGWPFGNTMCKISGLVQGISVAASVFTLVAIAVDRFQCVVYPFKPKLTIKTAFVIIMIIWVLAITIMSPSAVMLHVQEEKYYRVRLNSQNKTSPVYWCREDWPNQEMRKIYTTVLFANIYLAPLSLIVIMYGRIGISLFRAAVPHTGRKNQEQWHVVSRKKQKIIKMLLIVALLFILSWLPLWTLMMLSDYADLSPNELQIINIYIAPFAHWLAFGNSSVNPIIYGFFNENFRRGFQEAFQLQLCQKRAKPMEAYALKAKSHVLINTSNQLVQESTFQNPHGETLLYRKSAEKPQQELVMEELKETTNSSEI

[3] = molecular target: T1, Neuropeptide FF receptor 1 (Homo sapiens, UniProt Q9GZQ6); assay: Agonist activity at human NPFF1 receptor expressed in COS1 cells assessed as [3H]inositol phosphate accumulation up to 10 uM after 2 hrs by liquid scintillation counting; assay type: functional, cell-based; conditions: cos-1
T1 sequence (Q9GZQ6 whole entry): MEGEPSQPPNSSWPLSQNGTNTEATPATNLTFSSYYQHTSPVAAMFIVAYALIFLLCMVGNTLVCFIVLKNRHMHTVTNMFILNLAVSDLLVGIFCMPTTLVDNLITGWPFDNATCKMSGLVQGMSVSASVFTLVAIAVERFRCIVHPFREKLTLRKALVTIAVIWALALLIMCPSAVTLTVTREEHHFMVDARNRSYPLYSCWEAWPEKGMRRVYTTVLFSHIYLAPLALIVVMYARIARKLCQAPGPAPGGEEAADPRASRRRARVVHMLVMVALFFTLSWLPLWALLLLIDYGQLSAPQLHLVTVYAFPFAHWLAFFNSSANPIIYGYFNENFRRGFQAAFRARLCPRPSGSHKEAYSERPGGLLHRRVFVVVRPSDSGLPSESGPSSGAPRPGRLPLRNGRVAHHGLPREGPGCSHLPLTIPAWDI

[4] = molecular target: T2, Neuropeptide FF receptor 2 (Homo sapiens, UniProt Q9Y5X5); assay: Agonist activity at human NPFF2 receptor expressed in COS1 cells assessed as [3H]inositol phosphate accumulation at 10 uM after 2 hrs by liquid scintillation counting relative to NPFF; assay type: functional, cell-based; conditions: COS-1
T2 sequence (Q9Y5X5 whole entry): as the sequence (Q9Y5X5 whole entry Y417A) above, with A417Y counted along it

[5] = molecular target: Neuropeptide FF receptor 1 (Homo sapiens, UniProt Q9GZQ6, Y309A); assay: Agonist activity at human NPFF1 receptor Y7.33A mutant assessed as [3H]inositol phosphate accumulation after 2 hrs by liquid scintillation counting; assay type: functional; method in brief: as §1
Sequence of Neuropeptide FF receptor 1 (Homo sapiens, UniProt Q9GZQ6, Y309A) (Q9GZQ6 whole entry Y309A): as the sequence (Q9GZQ6 whole entry) above, with Y309A counted along it

[6] = molecular target: Neuropeptide FF receptor 1 (Homo sapiens, UniProt Q9GZQ6, D294A); assay: Agonist activity at human NPFF1 receptor D6.59A mutant assessed as [3H]inositol phosphate accumulation after 2 hrs by liquid scintillation counting; assay type: functional; method in brief: as §1
Sequence of Neuropeptide FF receptor 1 (Homo sapiens, UniProt Q9GZQ6, D294A) (Q9GZQ6 whole entry D294A): as the sequence (Q9GZQ6 whole entry) above, with D294A counted along it

[7] = molecular target: Neuropeptide FF receptor 2 (Homo sapiens, UniProt Q9Y5X5, D400A); assay: Agonist activity at human NPFF2 receptor D6.59A mutant assessed as [3H]inositol phosphate accumulation after 2 hrs by liquid scintillation counting; assay type: functional; method in brief: as §1
Sequence of Neuropeptide FF receptor 2 (Homo sapiens, UniProt Q9Y5X5, D400A) (Q9Y5X5 whole entry D400A): as the sequence (Q9Y5X5 whole entry Y417A) above, with D400A, A417Y counted along it

[8] = system: Neuropeptide FF receptor 1 (Homo sapiens), Q9GZQ6 [D294A]; assay: Agonist activity at human NPFF1 receptor D6.59A mutant assessed as [3H]inositol phosphate accumulation at 31.6 uM after 2 hrs by liquid scintillation counting relative to NPVF; assay type: functional; method in brief: as §1
Sequence of Neuropeptide FF receptor 1 (Homo sapiens), Q9GZQ6 [D294A] (Q9GZQ6 whole entry D294A): as the sequence (Q9GZQ6 whole entry) above, with D294A counted along it

[9] = molecular target: T2, Neuropeptide FF receptor 2; assay: Agonist activity at human NPFF2 receptor expressed in COS1 cells assessed as [3H]inositol phosphate accumulation after 2 hrs by liquid scintillation counting; assay type: functional, cell-based, COS-1
[10] = system: Neuropeptide FF receptor 2 (Homo sapiens), Q9Y5X5 [Y417A]; assay: Agonist activity at human NPFF2 receptor F/Y7.35A mutant assessed as [3H]inositol phosphate accumulation at 10 uM after 2 hrs by liquid scintillation counting relative to NPFF; assay type: functional; method in brief: as §1
[11] = molecular target: Neuropeptide FF receptor 2 (Homo sapiens, UniProt Q9Y5X5, E310A); assay: Agonist activity at human NPFF2 receptor E5.27A mutant assessed as [3H]inositol phosphate accumulation after 2 hrs by liquid scintillation counting; assay type: functional; method in brief: as §1
Sequence of Neuropeptide FF receptor 2 (Homo sapiens, UniProt Q9Y5X5, E310A) (Q9Y5X5 whole entry E310A): as the sequence (Q9Y5X5 whole entry Y417A) above, with E310A, A417Y counted along it

[12] = system: Neuropeptide FF receptor 2 (Homo sapiens), Q9Y5X5 [E310A]; assay: Agonist activity at human NPFF2 receptor E5.27A mutant assessed as [3H]inositol phosphate accumulation at 31.6 uM after 2 hrs by liquid scintillation counting relative to NPFF; assay type: functional; method in brief: as §1
Sequence of Neuropeptide FF receptor 2 (Homo sapiens), Q9Y5X5 [E310A] (Q9Y5X5 whole entry E310A): as the sequence (Q9Y5X5 whole entry Y417A) above, with E310A, A417Y counted along it

[13] = molecular target: Neuropeptide FF receptor 1 (Homo sapiens, UniProt Q9GZQ6, Y216A); assay: Agonist activity at human NPFF1 receptor Y5.38A mutant assessed as [3H]inositol phosphate accumulation after 2 hrs by liquid scintillation counting; assay type: functional; method in brief: as §1
Sequence of Neuropeptide FF receptor 1 (Homo sapiens, UniProt Q9GZQ6, Y216A) (Q9GZQ6 whole entry Y216A): as the sequence (Q9GZQ6 whole entry) above, with Y216A counted along it

[14] = system: Neuropeptide FF receptor 1 (Homo sapiens), Q9GZQ6 [E205A]; assay: Agonist activity at human NPFF1 receptor E5.27A mutant assessed as [3H]inositol phosphate accumulation at 31.6 uM after 2 hrs by liquid scintillation counting relative to NPVF; assay type: functional; method in brief: as §1
[15] = molecular target: Neuropeptide FF receptor 2 (Homo sapiens, UniProt Q9Y5X5, Y417A); assay: Agonist activity at human NPFF2 receptor F/Y7.35A mutant assessed as [3H]inositol phosphate accumulation after 2 hrs by liquid scintillation counting; assay type: functional; method in brief: as §1
Sequence of Neuropeptide FF receptor 2 (Homo sapiens, UniProt Q9Y5X5, Y417A) (Q9Y5X5 whole entry Y417A): as the sequence (Q9Y5X5 whole entry Y417A) above

[16] = molecular target: Neuropeptide FF receptor 2 (Homo sapiens, UniProt Q9Y5X5, Y321A); assay: Agonist activity at human NPFF2 receptor Y5.38A mutant assessed as [3H]inositol phosphate accumulation after 2 hrs by liquid scintillation counting; assay type: functional; method in brief: as §1
Sequence of Neuropeptide FF receptor 2 (Homo sapiens, UniProt Q9Y5X5, Y321A) (Q9Y5X5 whole entry Y321A): as the sequence (Q9Y5X5 whole entry Y417A) above, with Y321A, A417Y counted along it

[17] = system: Neuropeptide FF receptor 1 (Homo sapiens), Q9GZQ6 [Y216A]; assay: Agonist activity at human NPFF1 receptor Y5.38A mutant assessed as [3H]inositol phosphate accumulation at 31.6 uM after 2 hrs by liquid scintillation counting relative to NPVF; assay type: functional; method in brief: as §1
Sequence of Neuropeptide FF receptor 1 (Homo sapiens), Q9GZQ6 [Y216A] (Q9GZQ6 whole entry Y216A): as the sequence (Q9GZQ6 whole entry) above, with Y216A counted along it

[18] = system: Neuropeptide FF receptor 2 (Homo sapiens), Q9Y5X5 [D400A]; assay: Agonist activity at human NPFF2 receptor D6.59A mutant assessed as [3H]inositol phosphate accumulation at 31.6 uM after 2 hrs by liquid scintillation counting relative to NPFF; assay type: functional; method in brief: as §1
Sequence of Neuropeptide FF receptor 2 (Homo sapiens), Q9Y5X5 [D400A] (Q9Y5X5 whole entry D400A): as the sequence (Q9Y5X5 whole entry Y417A) above, with D400A, A417Y counted along it

[19] = system: Neuropeptide FF receptor 1 (Homo sapiens), Q9GZQ6 [F311A]; assay: Agonist activity at human NPFF1 receptor F/Y7.35A mutant assessed as [3H]inositol phosphate accumulation at 31.6 uM after 2 hrs by liquid scintillation counting relative to NPVF; assay type: functional; method in brief: as §1
Sequence of Neuropeptide FF receptor 1 (Homo sapiens), Q9GZQ6 [F311A] (Q9GZQ6 whole entry F311A): as the sequence (Q9GZQ6 whole entry) above, with F311A counted along it

[20] = system: Neuropeptide FF receptor 2 (Homo sapiens), Q9Y5X5 [Y415A]; assay: Agonist activity at human NPFF2 receptor Y7.33A mutant assessed as [3H]inositol phosphate accumulation at 31.6 uM after 2 hrs by liquid scintillation counting relative to NPFF; assay type: functional; method in brief: as §1
Sequence of Neuropeptide FF receptor 2 (Homo sapiens), Q9Y5X5 [Y415A] (Q9Y5X5 whole entry Y415A): as the sequence (Q9Y5X5 whole entry Y417A) above, with Y415A, A417Y counted along it

[21] = system: Neuropeptide FF receptor 2 (Homo sapiens), Q9Y5X5 [Y321A]; assay: Agonist activity at human NPFF2 receptor Y5.38A mutant assessed as [3H]inositol phosphate accumulation at 31.6 uM after 2 hrs by liquid scintillation counting relative to NPFF; assay type: functional; method in brief: as §1
Sequence of Neuropeptide FF receptor 2 (Homo sapiens), Q9Y5X5 [Y321A] (Q9Y5X5 whole entry Y321A): as the sequence (Q9Y5X5 whole entry Y417A) above, with Y321A, A417Y counted along it

[22] = molecular target: T1, Neuropeptide FF receptor 1; assay: Agonist activity at human NPFF1 receptor expressed in COS1 cells assessed as [3H]inositol phosphate accumulation at 10 uM after 2 hrs by liquid scintillation counting relative to NPVF; assay type: functional, cell-based; conditions: COS-1
[23] = molecular target: Neuropeptide FF receptor 2 (Homo sapiens, UniProt Q9Y5X5, Y415A); assay: Agonist activity at human NPFF2 receptor Y7.33A mutant assessed as [3H]inositol phosphate accumulation after 2 hrs by liquid scintillation counting; assay type: functional; method in brief: as §1
Sequence of Neuropeptide FF receptor 2 (Homo sapiens, UniProt Q9Y5X5, Y415A) (Q9Y5X5 whole entry Y415A): as the sequence (Q9Y5X5 whole entry Y417A) above, with Y415A, A417Y counted along it

[24] = molecular target: Neuropeptide FF receptor 1 (Homo sapiens, UniProt Q9GZQ6, E205A); assay: Agonist activity at human NPFF1 receptor E5.27A mutant assessed as [3H]inositol phosphate accumulation after 2 hrs by liquid scintillation counting; assay type: functional; method in brief: as §1
Sequence of Neuropeptide FF receptor 1 (Homo sapiens, UniProt Q9GZQ6, E205A) (Q9GZQ6 whole entry E205A): as the sequence (Q9GZQ6 whole entry) above, with E205A counted along it

[25] = system: Neuropeptide FF receptor 1 (Homo sapiens), Q9GZQ6 [Y309A]; assay: Agonist activity at human NPFF1 receptor Y7.33A mutant assessed as [3H]inositol phosphate accumulation at 10 uM after 2 hrs by liquid scintillation counting relative to NPVF; assay type: functional; method in brief: as §1
Sequence of Neuropeptide FF receptor 1 (Homo sapiens), Q9GZQ6 [Y309A] (Q9GZQ6 whole entry Y309A): as the sequence (Q9GZQ6 whole entry) above, with Y309A counted along it

[26] = molecular target: T1, Neuropeptide FF receptor 1; assay: Agonist activity at human NPFF1 receptor expressed in […] assessed as [3H]inositol phosphate accumulation after 2 hrs by liquid scintillation counting; assay type: functional, cell-based, COS-1; method in brief: as §1
[27] = molecular target: Neuropeptide FF receptor 1 (Homo sapiens, UniProt Q9GZQ6, F311A); assay: Agonist activity at human NPFF1 receptor F/Y7.35A mutant assessed as [3H]inositol phosphate accumulation after 2 hrs by liquid scintillation counting; assay type: functional; method in brief: as §1
Sequence of Neuropeptide FF receptor 1 (Homo sapiens, UniProt Q9GZQ6, F311A) (Q9GZQ6 whole entry F311A): as the sequence (Q9GZQ6 whole entry) above, with F311A counted along it

[28] = molecular target: T1, Neuropeptide FF receptor 1; assay: Partial agonist activity at human NPFF1 receptor expressed in COS1 cells assessed as [3H]inositol phosphate accumulation at 10 uM after 2 hrs by liquid scintillation counting relative to NPVF; assay type: functional, cell-based; conditions: COS-1
[29] = system: Neuropeptide FF receptor 1 (Homo sapiens), Q9GZQ6 [F311A]; assay: Agonist activity at human NPFF1 receptor F/Y7.35A mutant assessed as [3H]inositol phosphate accumulation at 10 uM after 2 hrs by liquid scintillation counting relative to NPVF; assay type: functional
[30] = molecular target: T1, Neuropeptide FF receptor 1; assay: Ratio of EC50 for human NPFF1 receptor F/Y7.35A mutant to EC50 for human wild type NPFF1 receptor
[31] = molecular target: T1, Neuropeptide FF receptor 1; assay: Competitive antagonist activity at human NPFF1 receptor expressed in COS1 cells assessed as inhibition of NPVF-induced [3H]inositol phosphate accumulation after 2 hrs by liquid scintillation counting; assay type: functional, cell-based, COS-1; conditions: read-out: pA2 (converted)
[32] = system: Neuropeptide FF receptor 2 (Homo sapiens), Q9Y5X5 [Y415A]; assay: Agonist activity at human NPFF2 receptor Y7.33A mutant assessed as [3H]inositol phosphate accumulation at 10 uM after 2 hrs by liquid scintillation counting relative to NPFF; assay type: functional
[33] = system: Neuropeptide FF receptor 2 (Homo sapiens), Q9Y5X5 [Y321A]; assay: Agonist activity at human NPFF2 receptor Y5.38A mutant assessed as [3H]inositol phosphate accumulation at 10 uM after 2 hrs by liquid scintillation counting relative to NPFF; assay type: functional; method in brief: as §1
[34] = system: Neuropeptide FF receptor 2 (Homo sapiens), Q9Y5X5 [D400A]; assay: Agonist activity at human NPFF2 receptor D6.59A mutant assessed as [3H]inositol phosphate accumulation at 31.6 uM after 2 hrs by liquid scintillation counting relative to NPFF

Sequence of Neuropeptide FF receptor 1 (Homo sapiens), Q9GZQ6 [E205A] (Q9GZQ6 whole entry E205A): as the sequence (Q9GZQ6 whole entry) above, with E205A counted along it

CC(C)C[C@H](NC(=O)[C@H](CC(N)=O)NC(=O)[C@@H]1CCCN1C(=O)[C@@H](N)C(C)C)C(=O)N1CCC[C@H]1C(=O)N[C@@H](CCC(N)=O)C(=O)N[C@@H](CCCNC(=N)N)C(=O)N[C@@H](Cc1ccccc1)C(N)=O
Emax [1]: 66%

NC(N)=NCCC[C@@H](NC(=O)C(c1ccccc1)c1ccccc1)C(=O)NCc1ccc(O)cc1
Emax [2]: 51% | EC50 [3]: Not Active | Emax [4]: 57%

N=C(N)N/N=C/c1ccc(-c2ccc(Br)cc2C(F)(F)F)o1
EC50 [5]: 4610 nM | EC50 [6]: > 10000 nM | EC50 [7]: > 10000 nM | Emax [8]: 85% | EC50 [9]: 1660 nM | Emax [10]: 100% | EC50 [11]: > 10000 nM | Emax [12]: 24% | EC50 [13]: > 10000 nM | Emax [14]: 21% | EC50 [15]: 1260 nM | EC50 [16]: > 10000 nM | Emax [17]: 37% | Emax [18]: 77% | Emax [19]: 88% | Emax [20]: 78% | Emax [21]: 65% | Emax [4]: 118% | Emax [22]: 110% | EC50 [23]: > 10000 nM | EC50 [24]: > 10000 nM | Emax [25]: 111% | EC50 [26]: 5620 nM | EC50 [27]: > 10000 nM

N=C(N)N/N=C/c1ccc(Br)c(Br)c1
EC50 [9]: 2190 nM | Emax [28]: 22% | EC50 [26]: 527 nM

N=C(N)N/N=C/c1ccc(Cl)c(C(F)(F)F)c1
EC50 [26]: 2370 nM

NC(=O)[C@H](Cc1ccccc1)NC(=O)[C@H](CCCN=C(N)N)NC(=O)C12CC3CC(CC(C3)C1)C2
EC50 [9]: 379 nM | EC50 [15]: 472 nM | EC50 [26]: 71 nM | EC50 [27]: 462 nM

N=C(N)NCCC[C@H](NC(=O)C12CC3CC(CC(C3)C1)C2)C(=O)N[C@@H](Cc1ccccc1)C(N)=O
Emax [29]: 89% | Emax [10]: 75% | Emax [4]: 75% | Emax [22]: 93% | Ratio EC50 [30]: 271

N=C(N)NCCC[C@@H](NC(=O)C(c1ccccc1)c1ccccc1)C(=O)NCc1ccc(O)cc1
EC50 [9]: 233 nM | EC50 [15]: 113 nM | Kb [31]: 20.9 nM

N=C(N)N/N=C/C12CC3CC(CC(C3)C1)C2
EC50 [7]: 8860 nM | EC50 [9]: 298 nM | Emax [10]: 107% | EC50 [3]: Not Active | EC50 [11]: > 10000 nM | Emax [12]: 59% | Emax [32]: 83% | EC50 [15]: 301 nM | Emax [33]: 83% and 69% | EC50 [16]: 2450 nM | Emax [4]: 132% | EC50 [23]: 8330 nM | Emax [34]: 140% | Kb [31]: 41.7 nM
